Activity calls are given as the source filed them. The rule behind the calls is not given here.
Columns and labels:
[1] = species on record: Homo sapiens; experiment: Selectivity ratio of IC50 for human SGLT1 to IC50 for human SGLT2
[2] = molecular target: T1, Sodium/glucose cotransporter 2 (Homo sapiens, UniProt P31639); experiment: Inhibition of human SGLT2 expressed in CHO cells assessed as [14C]-methyl-alpha-D-glucopyranoside accumulation; assay type: cell-based
T1 sequence (P31639 whole entry): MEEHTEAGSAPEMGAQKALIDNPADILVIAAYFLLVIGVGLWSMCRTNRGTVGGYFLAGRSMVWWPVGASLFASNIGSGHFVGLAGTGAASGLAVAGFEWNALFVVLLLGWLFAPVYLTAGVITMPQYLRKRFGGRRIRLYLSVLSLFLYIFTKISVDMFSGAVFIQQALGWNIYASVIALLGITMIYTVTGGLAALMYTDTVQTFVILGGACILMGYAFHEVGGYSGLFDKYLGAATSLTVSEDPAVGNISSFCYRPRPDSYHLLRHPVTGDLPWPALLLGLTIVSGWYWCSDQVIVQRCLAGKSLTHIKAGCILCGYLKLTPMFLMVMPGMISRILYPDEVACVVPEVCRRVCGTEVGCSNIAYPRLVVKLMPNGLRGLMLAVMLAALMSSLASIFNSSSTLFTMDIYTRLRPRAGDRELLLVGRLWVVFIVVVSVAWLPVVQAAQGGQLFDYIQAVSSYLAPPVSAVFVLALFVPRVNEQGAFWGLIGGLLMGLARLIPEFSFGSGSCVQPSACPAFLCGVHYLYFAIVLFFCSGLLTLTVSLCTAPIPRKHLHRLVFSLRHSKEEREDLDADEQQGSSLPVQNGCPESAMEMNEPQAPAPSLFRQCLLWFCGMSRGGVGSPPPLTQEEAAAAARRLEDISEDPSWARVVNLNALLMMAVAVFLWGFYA

[3] = tested on: Mus musculus; experiment: Antihyperglycemic activity in KK/Ay type-2 diabetic mouse model assessed as reduction of blood glucose level at 3 mg/kg, po measured for 8 hrs relative to vehicle-treated control; assay type: functional; parameters: scale not given: the % may be the effect or the level left
In short: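 KK/Ay mice in the fed condition were given a single oral dose (0.1–3 mg/kg). Blood glucose was followed over time, and suppression of glucose AUC was calculated relative to vehicle. Mean ± SEM, 6 animals per group.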

[4] = tested on: Mus musculus; experiment: Antihyperglycemic activity in KK/Ay type-2 diabetic mouse model assessed as increase in urinary glucose excretion at => 0.3 mg/kg, po measured over 12 hrs; assay type: functional, organism-based; parameters: dose 0.3 mg/kg; conditions: Urine
[5] = tested on: Mus musculus; experiment: Antihyperglycemic activity in po dosed KK/Ay type-2 diabetic mouse model assessed as increase in urinary glucose excretion measured over 24 hrs; assay type: functional, organism-based; conditions: Urine
[6] = Oral bioavailability in Sprague-Dawley rat at 3 mg/kg; assay type: ADME, organism-based; conditions: in vivo
In short: (§1)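 Male Sprague–Dawley rats, bought at 5–7 weeks of age. A single 1.0 mg/kg intravenous dose or a single 3 mg/kg oral dose was given. Plasma pharmacokinetic parameters were derived: T1/2, CLtot, Vdss, Cmax, Tmax, AUC(0–inf) and oral bioavailability F.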

[7] = Ratio of drug level in kidney to plasma in Sprague-Dawley rat at 1 mg/kg, iv and 3 mg/kg, po; assay type: ADME, organism-based
In short: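 Male Sprague–Dawley rats received a single 1.0 mg/kg iv or a single 3 mg/kg oral dose. Drug concentration in kidney was compared with that in plasma.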

[8] = AUC (0 to infinity) in Sprague-Dawley rat at 1 mg/kg, iv; assay type: ADME, organism-based; parameters: time infinity, dose 1 mg/kg, route intravenous; conditions: plasma; in short: as §1
[9] = Cmax in Sprague-Dawley rat at 3 mg/kg, po; assay type: ADME, organism-based; parameters: dose 3 mg/kg, route oral; conditions: in vivo; in short: as §1
[10] = Tmax in Sprague-Dawley rat at 3 mg/kg, po; assay type: ADME, organism-based; parameters: dose 3 mg/kg, route oral; conditions: in vivo; in short: as §1
[11] = tested on: Rattus norvegicus; experiment: Volume of distribution at steady state in Sprague-Dawley rat at 1 mg/kg, iv; assay type: ADME, organism-based; parameters: dose 1 mg/kg, route intravenous; conditions: in vivo; in short: as §1
[12] = Half life in Sprague-Dawley rat at 1 mg/kg, iv; assay type: ADME, organism-based; parameters: dose 1 mg/kg, route intravenous; conditions: in vivo; in short: as §1
[13] = Half life in Sprague-Dawley rat at 3 mg/kg, po; assay type: ADME, organism-based; parameters: dose 3 mg/kg, route oral; conditions: in vivo; in short: as §1
[14] = tested on: Rattus norvegicus; experiment: Antihyperglycemic activity in streptozotocin-induced type-1 diabetes mellitus rat model assessed as reduction of blood glucose level at 0.1 to 3 mg/kg, po measured for 8 hrs

SMILES	Ratio IC50 [1]	IC50 [2] [µM]	further results
OC[C@H]1O[C@@H](c2cccc(Cc3cc4cccccc-4c3)c2)[C@H](O)[C@@H](O)[C@@H]1O	590	–	–
OC[C@H]1O[C@@H](c2cccc(Cc3ccc4cccc-4cc3)c2)[C@H](O)[C@@H](O)[C@@H]1O	230	–	–
CCc1c(Cc2cccc([C@@H]3O[C@H](CO)[C@@H](O)[C@H](O)[C@H]3O)c2)cc2cccccc1-2	> 1.9	5.2	–
CC(=O)c1c(Cc2cccc([C@@H]3O[C@H](CO)[C@@H](O)[C@H](O)[C@H]3O)c2)cc2cccccc1-2	> 0.8	12	–
COc1ccc([C@@H]2O[C@H](CO)[C@@H](O)[C@H](O)[C@H]2O)cc1Cc1cc2cccccc-2c1	35	0.017	–
Cc1cc(Cc2cccc([C@@H]3O[C@H](CO)[C@@H](O)[C@H](O)[C@H]3O)c2)c2cccccc1-2	–	44	–
OC[C@H]1O[C@@H](c2cccc(Cc3cc4cccccc-4c3Cc3ccccc3)c2)[C@H](O)[C@@H](O)[C@@H]1O	> 10	0.97	–
OC[C@H]1O[C@@H](c2cc(Cc3cc4cccccc-4c3)ccc2Cl)[C@H](O)[C@@H](O)[C@@H]1O	200	0.07	–
COc1ccc(Cc2cc3cccccc-3c2)cc1[C@@H]1O[C@H](CO)[C@@H](O)[C@H](O)[C@H]1O	2100	–	–
OC[C@H]1O[C@@H](c2cc(Cc3cc4cccccc-4c3)ccc2F)[C@H](O)[C@@H](O)[C@@H]1O	123	0.039	–
OC[C@H]1O[C@@H](c2ccc(F)c(Cc3cc4cccccc-4c3)c2)[C@H](O)[C@@H](O)[C@@H]1O	610	0.014	–
OC[C@H]1O[C@@H](c2cc(Cc3cc4cccccc-4c3)ccc2O)[C@H](O)[C@@H](O)[C@@H]1O [YM-543 FREE ACID]	280	–	Activity [3]: 56%; Activity [4]: Active; Activity [5]: Dose-dependent effect; bioavailability [6]: 29%; Kp [7]: 23; AUC(0-inf) [8]: 0.403 µg·h/mL; Cmax [9]: 0.101 µg/mL; Tmax [10]: 30 min; Vdss [11]: 3.36 L/kg; half-life [12]: 54 min; half-life [13]: 78 min; Activity [14]: Active
OC[C@H]1O[C@@H](c2ccc(Cl)c(Cc3cc4cccccc-4c3)c2)[C@H](O)[C@@H](O)[C@@H]1O	140	0.0079	–
